# Laboratory results as given in ChEMBL document CHEMBL3102822, “Synthesis, biological evaluation and molecular docking studies of benzyloxyacetohydroxamic acids as LpxC inhibitors” (Bioorg Med Chem, 2014).
# Activity calls are given as the source filed them. The rule behind the calls is not given here.
# Assays:
# [1] = molecular target: T1, UDP-3-O-acyl-N-acetylglucosamine deacetylase (Escherichia coli K-12, UniProt P0A725); experiment: Inhibition of Escherichia coli LpxC using UDP-3-O-[(R)-3-hydroxymyristoyl]-N-acetylglucosamine as substrate incubated for 30 mins prior to enzyme addition by fluorescence assay
# T1 sequence (P0A725 whole entry): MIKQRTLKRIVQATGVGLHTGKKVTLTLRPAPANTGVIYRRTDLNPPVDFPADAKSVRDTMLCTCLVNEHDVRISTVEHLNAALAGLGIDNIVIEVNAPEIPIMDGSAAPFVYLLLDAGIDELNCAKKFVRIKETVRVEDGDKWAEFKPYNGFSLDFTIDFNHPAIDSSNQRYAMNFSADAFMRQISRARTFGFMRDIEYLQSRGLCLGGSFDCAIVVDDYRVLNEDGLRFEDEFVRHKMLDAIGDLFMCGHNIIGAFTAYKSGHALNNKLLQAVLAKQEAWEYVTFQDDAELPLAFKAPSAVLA
# Escherichia coli [2] = experiment: Antimicrobial activity against Escherichia coli D22 at 10 mM after overnight incubation by agar disc diffusion method; format: functional; details: read-out: DIZ
# Summary of the method: (§1)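 Strains grown overnight in LB broth at 37 °C, 200 rpm; 150 µL overnight suspension spread on LB agar. 15 µL of compound (10 mM stock in DMSO) applied to 6 mm filter paper discs; DMSO negative and CHIR-090 positive controls. Plates incubated overnight at 37 °C; zone of inhibition diameter measured, mean ± SD of three independent experiments.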
# Escherichia coli [3] = experiment: Antimicrobial activity against Escherichia coli BL21(DE3) at 10 mM after overnight incubation by agar disc diffusion method; format: functional; details: read-out: DIZ; summary of the method: as §1
# [4] = molecular target: T2, UDP-3-O-acyl-N-acetylglucosamine deacetylase (Escherichia coli K-12) (UniProt P0A725); experiment: Inhibition of Escherichia coli LpxC using UDP-3-O-[(R)-3-hydroxymyristoyl]-N-acetylglucosamine as substrate up to 200 uM incubated for 30 mins prior to enzyme addition by fluorescence assay
# T2 sequence (whole entry): T1 sequence (P0A725 whole entry)
# Summary of the method: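 Purified E. coli LpxC (stored in 50 mM Bis/Tris pH 6.0, 150 mM NaCl). 40 mM MES pH 6.0 with 25 µM substrate, 80 µM DTT, 0.02% Brij 35; inhibitors in DMSO, 0.2 nM–200 µM, 30 min at 37 °C shaking before adding 500 ng enzyme. Stopped with NaOH, neutralized with acetic acid; product derivatized with o-phthaldialdehyde-2-mercaptoethanol in borax, fluorescence ex 340/em 460 nm. IC50 converted to Ki by Cheng-Prusoff (KM 4 µM); mean ± SD, n=3.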
SMILES,IC50 [1],inhibition [4],Ki [1],zone of inhibition at 10000 µM (Escherichia coli [2]),zone of inhibition at 10000 µM (Escherichia coli [3])
O=C(NO)[C@H](CO)O[C@H](CO)c1ccc(C#Cc2ccc(CN3CCOCC3)cc2)cc1,2.6 µM,,358 nM,20.8 mm,9 mm
O=C(COCc1ccc(C#Cc2ccc(CN3CCOCC3)cc2)cc1)NO,10.5 µM,,1450 nM,20.3 mm,16.5 mm
O=C(CO[C@@H](CO)c1ccc(C#Cc2ccc(CN3CCOCC3)cc2)cc1)NO,198 µM,,27300 nM,12.3 mm,8.7 mm
O=C(CO[C@H](CO)c1ccc(Br)cc1)NO,> 200 µM,inactive,,< 6 mm,< 6 mm
O=C(CO[C@H](CO)c1ccc(C#Cc2ccccc2)cc1)NO,0.48 µM,,66 nM,20.5 mm,9.5 mm
C[C@@H](O)[C@H](NC(=O)c1ccc(C#Cc2ccc(CN3CCOCC3)cc2)cc1)C(=O)NO,,,,30.3 mm,24.6 mm
C#Cc1ccc([C@@H](CO)OCC(=O)NO)cc1,> 200 µM,inactive,,< 6 mm,< 6 mm
O=C(CO[C@@H](CO)c1ccc(C#Cc2ccccc2)cc1)NO,31.6 µM,,4400 nM,13 mm,9.1 mm
O=C(CO[C@H](CO)c1ccc(C#Cc2ccc(CN3CCOCC3)cc2)cc1)NO,0.69 µM,,95 nM,21.2 mm,13.4 mm

# Second part, led by results:
IC50 [1],inhibition [4],SMILES,Ki [1],zone of inhibition at 10000 µM (Escherichia coli [2]),zone of inhibition at 10000 µM (Escherichia coli [3])
> 200 µM,,O=C(CO[C@H](CO)c1ccccc1)NO,,< 6 mm,< 6 mm
> 200 µM,,O=C(COCc1ccc(C#Cc2ccccc2)cc1)NO,,13.2 mm,10.6 mm
> 200 µM,,O=C(CO[C@@H](CO)c1ccccc1)NO,,< 6 mm,< 6 mm
> 200 µM,,O=C(NO)[C@H]1O[C@@H](c2ccc(C#Cc3ccc(CN4CCOCC4)cc3)cc2)[C@@H](O)[C@H]1O,,13.1 mm,< 6 mm
> 200 µM,inactive,C[Si](C)(C)C#Cc1ccc([C@@H](CO)OCC(=O)NO)cc1,,7.5 mm,< 6 mm
> 200 µM,,C[Si](C)(C)C#Cc1ccc([C@H](CO)OCC(=O)NO)cc1,,7.2 mm,7.1 mm
> 200 µM,,C#Cc1ccc([C@H](CO)OCC(=O)NO)cc1,,< 6 mm,< 6 mm
> 200 µM,,O=C(CO[C@@H](CO)c1ccc(Br)cc1)NO,,< 6 mm,< 6 mm
